# Data published in ChEMBL document CHEMBL2424622, “Development of amino-pyrimidine inhibitors of c-Jun N-terminal kinase (JNK): kinase profiling guided optimization of a 1,2,3-benzotriazole lead” (Bioorg Med Chem Lett, 2013).
# Assays:
# Homo sapiens = species: Homo sapiens; test: Competitive binding affinity to EGFR L747 to S752 deletion mutant, P753S mutant (unknown origin) at 10 uM in presence of ATP relative to control
# [1] = biological target: T1, Serine/threonine-protein kinase 17A (Homo sapiens) (UniProt Q9UEE5); test: Competitive binding affinity to STK17A (unknown origin) at 10 uM in presence of ATP relative to control
# T1 sequence (whole entry): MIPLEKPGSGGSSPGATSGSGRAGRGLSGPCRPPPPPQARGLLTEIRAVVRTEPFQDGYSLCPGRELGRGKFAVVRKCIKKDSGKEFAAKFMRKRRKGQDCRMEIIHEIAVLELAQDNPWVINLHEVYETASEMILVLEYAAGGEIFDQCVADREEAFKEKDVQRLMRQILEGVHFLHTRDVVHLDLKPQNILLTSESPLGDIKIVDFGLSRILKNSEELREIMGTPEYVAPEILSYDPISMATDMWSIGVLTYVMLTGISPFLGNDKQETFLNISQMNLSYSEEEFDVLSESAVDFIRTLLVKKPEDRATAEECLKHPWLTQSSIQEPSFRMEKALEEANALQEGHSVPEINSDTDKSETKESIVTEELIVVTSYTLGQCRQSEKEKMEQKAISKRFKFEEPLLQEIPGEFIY
# [2] = biological target: T2, Muscle, skeletal receptor tyrosine-protein kinase (Homo sapiens) (UniProt O15146); test: Competitive binding affinity to MUSK (unknown origin) at 10 uM in presence of ATP relative to control
# T2 sequence (whole entry): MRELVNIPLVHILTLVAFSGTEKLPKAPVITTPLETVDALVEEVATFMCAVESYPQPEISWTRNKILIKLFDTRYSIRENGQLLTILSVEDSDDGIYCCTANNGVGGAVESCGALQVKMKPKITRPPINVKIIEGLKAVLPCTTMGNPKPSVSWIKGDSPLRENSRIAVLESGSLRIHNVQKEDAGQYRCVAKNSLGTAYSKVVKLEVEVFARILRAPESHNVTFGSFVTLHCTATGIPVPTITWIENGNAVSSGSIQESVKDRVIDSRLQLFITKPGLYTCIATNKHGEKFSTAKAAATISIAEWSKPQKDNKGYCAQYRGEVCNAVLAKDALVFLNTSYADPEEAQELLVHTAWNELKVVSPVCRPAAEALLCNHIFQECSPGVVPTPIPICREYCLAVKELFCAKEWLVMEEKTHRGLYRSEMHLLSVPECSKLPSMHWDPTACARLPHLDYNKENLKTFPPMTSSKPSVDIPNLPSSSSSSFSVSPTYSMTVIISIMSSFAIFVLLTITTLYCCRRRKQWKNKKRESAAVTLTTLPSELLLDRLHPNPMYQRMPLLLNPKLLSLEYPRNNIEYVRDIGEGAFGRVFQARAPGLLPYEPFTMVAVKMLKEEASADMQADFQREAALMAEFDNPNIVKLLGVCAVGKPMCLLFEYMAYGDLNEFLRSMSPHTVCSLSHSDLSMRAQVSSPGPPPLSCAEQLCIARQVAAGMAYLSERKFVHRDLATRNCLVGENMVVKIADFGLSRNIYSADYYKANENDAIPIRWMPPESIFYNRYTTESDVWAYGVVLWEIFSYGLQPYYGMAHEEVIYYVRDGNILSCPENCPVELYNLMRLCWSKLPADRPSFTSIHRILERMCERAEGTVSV
# Method in brief: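 In vitro ATP-site competition binding assay across a diverse panel of 128 kinases, with compound tested at a single concentration. Kinase selectivity scores (S15) were calculated from the panel profiles.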
# [3] = biological target: Interferon-induced, double-stranded RNA-activated protein kinase (Homo sapiens, UniProt P19525); test: Competitive binding affinity to PRKR (unknown origin) at 10 uM in presence of ATP relative to control
# Sequence of Interferon-induced, double-stranded RNA-activated protein kinase (P19525 whole entry): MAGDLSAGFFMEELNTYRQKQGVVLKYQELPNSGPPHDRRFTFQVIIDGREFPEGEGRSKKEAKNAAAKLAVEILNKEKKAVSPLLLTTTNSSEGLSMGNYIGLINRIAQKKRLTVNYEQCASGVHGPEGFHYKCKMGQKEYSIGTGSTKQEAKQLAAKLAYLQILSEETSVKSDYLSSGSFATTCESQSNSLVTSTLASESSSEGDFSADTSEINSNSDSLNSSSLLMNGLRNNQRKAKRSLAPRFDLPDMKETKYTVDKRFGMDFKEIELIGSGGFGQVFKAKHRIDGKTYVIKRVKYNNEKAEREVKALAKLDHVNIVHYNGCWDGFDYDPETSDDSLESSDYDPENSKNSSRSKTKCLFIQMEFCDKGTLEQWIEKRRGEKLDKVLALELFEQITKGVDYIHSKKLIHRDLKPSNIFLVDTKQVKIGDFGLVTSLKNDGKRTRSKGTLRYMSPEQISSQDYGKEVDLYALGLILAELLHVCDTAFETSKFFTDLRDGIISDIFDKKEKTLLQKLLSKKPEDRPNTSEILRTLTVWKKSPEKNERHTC
# [4] = biological target: T3, Serine/threonine-protein kinase Chk1 (Homo sapiens) (UniProt O14757); test: Competitive binding affinity to CHEK1 (unknown origin) at 10 uM in presence of ATP relative to control
# T3 sequence (whole entry): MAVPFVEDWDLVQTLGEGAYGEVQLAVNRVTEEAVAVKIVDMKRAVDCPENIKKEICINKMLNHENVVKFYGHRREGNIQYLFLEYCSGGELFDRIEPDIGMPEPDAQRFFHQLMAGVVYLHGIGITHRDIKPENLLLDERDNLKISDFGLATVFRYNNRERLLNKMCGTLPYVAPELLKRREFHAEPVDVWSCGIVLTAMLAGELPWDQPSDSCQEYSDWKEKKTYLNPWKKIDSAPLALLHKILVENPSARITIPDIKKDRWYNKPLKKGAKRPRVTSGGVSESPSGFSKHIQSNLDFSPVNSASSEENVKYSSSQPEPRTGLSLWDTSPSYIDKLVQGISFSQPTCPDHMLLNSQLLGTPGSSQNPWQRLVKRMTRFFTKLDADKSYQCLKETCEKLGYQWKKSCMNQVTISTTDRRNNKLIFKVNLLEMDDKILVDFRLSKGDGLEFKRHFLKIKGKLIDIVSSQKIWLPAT
# [5] = biological target: T4, Calcium/calmodulin-dependent protein kinase type IV (Homo sapiens) (UniProt Q16566); test: Competitive binding affinity to CAMK4 (unknown origin) at 10 uM in presence of ATP relative to control
# T4 sequence (whole entry): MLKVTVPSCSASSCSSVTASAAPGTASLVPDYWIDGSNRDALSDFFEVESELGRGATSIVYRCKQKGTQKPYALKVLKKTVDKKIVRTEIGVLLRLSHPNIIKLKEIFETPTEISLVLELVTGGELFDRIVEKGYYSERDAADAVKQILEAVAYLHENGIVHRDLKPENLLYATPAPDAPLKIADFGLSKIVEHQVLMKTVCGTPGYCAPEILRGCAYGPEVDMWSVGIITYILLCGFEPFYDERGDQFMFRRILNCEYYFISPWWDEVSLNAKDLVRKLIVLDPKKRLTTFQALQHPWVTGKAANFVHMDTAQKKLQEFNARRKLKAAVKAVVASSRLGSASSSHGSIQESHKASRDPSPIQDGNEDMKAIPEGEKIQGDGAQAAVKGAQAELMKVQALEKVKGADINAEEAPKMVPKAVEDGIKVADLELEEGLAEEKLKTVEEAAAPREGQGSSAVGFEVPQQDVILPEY
SMILES,inhibition (Homo sapiens) [%],inhibition [1] [%],inhibition [2] [%],inhibition [3] [%],inhibition [4] [%],inhibition [5] [%]
O[C@H]1CC[C@H](Nc2nccc(-c3n[nH]c4ccccc34)n2)CC1,< 50,100,< 50,–,–,–
N[C@H]1CC[C@H](Nc2nccc(-n3nnc4ccccc43)n2)CC1,–,100,–,–,–,–
O=C([C@H]1CC[C@H](Nc2nccc(-n3nnc4ccccc43)n2)CC1)N1CCOCC1,–,97,–,–,–,–

# The remaining lines, values ahead:
inhibition (Homo sapiens) [%],inhibition [1] [%],inhibition [2] [%],inhibition [3] [%],inhibition [4] [%],inhibition [5] [%],SMILES
< 50,–,< 50,95,< 50,< 50,O[C@H]1CC[C@H](Nc2nccc(-n3ccc4ccccc43)n2)CC1
< 50,–,< 50,100,< 50,72,O[C@H]1CC[C@H](Nc2nccc(-n3nnc4ccccc43)n2)CC1
< 50,–,< 50,100,< 50,< 50,O[C@H]1CC[C@H](Nc2nccc(-n3ncc4ccccc43)n2)CC1
